Eight compounds from publication PMC9789792 (Inorganic chemistry, 2022) can be followed below.

pKd: −log10 of the molar value. Where two headings read alike, the source gives them in different places.

Broadly, the kcat is the number of substrate molecules converted per active site and unit of time at saturation. The term Km denotes the concentration of substrate that gives half-maximal velocity. By pKd is commonly meant the negative decadic logarithm of the Kd, by convention in mol/L.

The subject of experiment [1] is SadX. Kind of experiment: Steady state kinetic analysis of SadX with varying concentrations of 1a. It is filed as biochemical.
Experiment [2] has as its system SadX. The class given is biochemical. The settings on record: for Km: KM for salt; for Km / kcat: hydroxylation of 1a (1 mM) to give 1b by 0.5 μM SadX, varying [salt]; for Kinetic behaviour of 1b formation as a function of salt concentration: saturating 1a (1 mM), SadX.
The next experiment concerns the target Fe(II) center in SadX. The experiment in a line: UV-vis titration of anion binding. Particulars: SadX-His/Fe(II)/αKG, 100 mM HEPES pH 7.5. The essentials: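 Anaerobic (N₂ glovebox, degassed buffer): SadX-His (0.51 mM, 0.5 μmol) plus FeSO₄ (0.375 μmol) in 100 mM HEPES pH 7.5, 23 °C, quartz cuvette. αKG (5 μmol) added, then anion salt (10–200 mM stocks). Spectra 350–800 nm, dilution-corrected. Difference spectra taken versus initial SadX-His/Fe(II) and zeroed at 800 nm. λmax absorbances fitted to single-site saturation binding for KD.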

The subject of experiment [3] is SadX. Kind of experiment: SadX activity assay: conversion of 1a in the presence of salts. It is filed as biochemical. Particulars: 10 μM SadX, 1 mM 1a, 50 mM salt, overnight, room temperature.

Consider `[N-]=[N+]=[N-].[Na+]` [NaN3], for which the “Fold by which hydroxylation kcat/KM exceeds WT SadA” value in the experiment on SadX [1] (SadX, hydroxylation of 1a) is given as 12 fold. Besides, the kcat is 8.72 10^−3 s^−1 in the experiment with SadX [1] (azidation of 1a by SadX to give 1eN3, varying [1a]) and 0.953 s⁻¹ in the experiment with SadX [2]. Moreover, in the experiment with SadX [2], the Km amounted to 14 µM. For the same compound, the “Kinetic behaviour of 1b formation as a function of salt concentration” value (from here on “Kinetic behaviour of 1b formation”) in the experiment with SadX [2] was “exhibit saturation kinetics”. Moreover, the values for the pKd on Fe(II) center in SadX (Blue-shifted Absorbance) and on Fe(II) center in SadX (Red-shifted Absorbance) were 2.58 and 3.22, respectively.

On to `CC(=O)O` [acetate], for which the “Conversion of 1a (to 1b)” value in the experiment with SadX [3] was “low conversion”.

As to `[Cs+].[F-]` [CsF], in the experiment on SadX [1] (SadX, hydroxylation of 1a), the “Fold improved kcat/KM relative to that in the absence of salt” value was found to be 16 fold. Besides, in the experiment with SadX [2], the Km amounted to 12000 µM and the turnover number (kcat) was determined as 0.357 s⁻¹. On Fe(II) center in SadX (Blue-shifted Absorbance), the pKd was 3.34. Also, the pKd on Fe(II) center in SadX (Red-shifted Absorbance) is 3.35.

For `N#C[O-].[Na+]` [cyanate], the “Conversion of 1a (to 1b)” value in the experiment on SadX [3] was “high conversion”.

Regarding bromide, in the experiment with SadX [3], the “Conversion of 1a (to 1b)” value is reported as “significantly lower conversion”.

`O=C[O-].[Na+]` [NaOC(O)H]: in the experiment on SadX [2], the Km was found to be 450 µM and the kcat is 0.122 s⁻¹. Besides, at Fe(II) center in SadX (Blue-shifted Absorbance), the pKd is 3.28. Also, at Fe(II) center in SadX (Red-shifted Absorbance), the pKd was 3.33.

On to `F[P-](F)(F)(F)(F)F.[NH4+]` [NH4PF6], for which the “Conversion of 1a (to 1b)” value in the experiment with SadX [3] is given as “trace conversion”. For the same compound, the “Kinetic behaviour of 1b formation” value in the experiment on SadX [2] was “does not follow Michaelis Menten kinetics”.

Turning to `[Cl-].[Na+]` [NaCl], in the experiment on SadX [2], the Km is 4160 µM, the kcat is 0.197 s⁻¹ and the “Kinetic behaviour of 1b formation” value is given as “exhibit saturation kinetics”. Besides, the pKd on Fe(II) center in SadX (Blue-shifted Absorbance) was 3.22. For the same compound, the pKd at Fe(II) center in SadX (Red-shifted Absorbance) is 3.31.
